The record followed here is ChEMBL document CHEMBL3244309, “Structure-activity relationships of aminoalkyl and -aryl glycosides having insulin-like activity” (1978).

Structures are written as SMILES.

Tested on in the first assay: not listed separately
As to the kind of experiment: Insulin-like activity in albino CD rat fat cells assessed as stimulation of oxidation of [14C]glucose to 14CO2 at 50 ug/ml after 2 hrs by scintillation counting analysis relative to insulin. The class given is functional.
Details: not given
On to `NCCCCCCS[C@H]1O[C@H](CO)[C@@H](O)[C@H](O)[C@@H]1O`, for which the Activity was determined as 132.4%.

`NCCCCCCS[C@@H]1O[C@H](CO)[C@@H](O)[C@H](O)[C@@H]1O`: the Activity is given as 109.7%. Take `NCCCCCCSC[C@@H](O)[C@@H](O)[C@H](O)[C@H](O)CO`: the Activity amounted to 0%.

Consider `NCCCCCCSC1O[C@H]([C@H](O)CO)[C@H](O)[C@@H]1O` (some centres not stated), for which the Activity was 93.6%. For the compound `NCCCCCCS[C@H]1O[C@H](CO)[C@H](O)[C@H](O)[C@@H]1O`, the Activity was determined as 109.9%. For `CNC(=O)NC[C@H]1O[C@@H](SCCCCCCN)[C@@H](O)[C@@H](O)[C@@H]1O`, the Activity is 129%.

In the next assay the test system is Rattus norvegicus. As to the kind of experiment: In vivo insulin-like activity in rat omental adipose tissue assessed as stimulation of lipogenesis by measuring conversion of [14C]glucose to [14C]lipids at 500 mg/kg, ip after 2 hrs. The class given is functional. Particulars: route intraperitoneal. In a few lines:
(§1)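 Overnight-fasted female rats (140–150 g) given one ip injection of saccharide neutralized to pH 7.5 with 0.1 N HCl, together with [14C]glucose (2 μCi/rat), in physiological saline. Controls received the same solution without saccharide or insulin; insulin reference was 200 mU/kg. After 2 h, 14C incorporated per gram of tissue was measured: diaphragm glycogen and omental adipose total lipids. Mean of five animals, % above control.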
Consider `NCCCCCCS[C@@H]1O[C@H](CO)[C@@H](O)[C@H](O)[C@@H]1O`, for which the Activity came out at 86%.

The next assay has as its system Rattus norvegicus. As to the kind of experiment: In vivo insulin-like activity in rat diaphragm muscle assessed as stimulation of glycogenolysis by measuring conversion of [14C]glucose to [14C]glycogen at 500 mg/kg, ip after 2 hrs. Particulars: route intraperitoneal, in the assay text read “glycogenesis” for “glycogenolysis”. The assay is classed as functional. In a few lines: as §1
Turning to `NCCCCCCS[C@@H]1O[C@H](CO)[C@@H](O)[C@H](O)[C@@H]1O`, the Activity came out at 74%.

Tested on in a further assay: not listed separately
As to the kind of experiment: Insulin-like activity in albino CD rat fat cells assessed as stimulation of oxidation of [14C]glucose to 14CO2 at 750 ug/ml after 2 hrs by scintillation counting analysis relative to insulin.
Details: not given
The assay is classed as functional.
Consider `Nc1ccc(O[C@H]2O[C@H](CO)[C@@H](O)[C@H](O)[C@@H]2O)cc1`, for which the Activity was 23.9%.

Tested on in another assay: not listed separately
As to the kind of experiment: Insulin-like activity in albino CD rat fat cells assessed as stimulation of oxidation of [14C]glucose to 14CO2 at 100 ug/ml after 2 hrs by scintillation counting analysis relative to insulin. The assay is classed as functional.
Details: not given
Regarding `Nc1ccc(O[C@H]2O[C@H](CO)[C@@H](O)[C@H](O)[C@@H]2O)cc1`, the Activity was 2.9%. The same measure, in the same setting: with `NCCCCCCC(=O)NCCCCCCS[C@H]1O[C@H](CO)[C@@H](O)[C@H](O)[C@@H]1O` the figure was 47.1%. As for `NCCCCCCCCS[C@H]1O[C@H](CO)[C@@H](O)[C@H](O)[C@@H]1O`, the Activity worked out at 0%.

Take `NCCCCCCS[C@H]1O[C@H](CO)[C@@H](O)[C@H](O)[C@@H]1O`: the Activity is 40.8%. Still for that read-out and setting: with `NCCCCCCS` the figure was 15.5%; with `CSCCCCCCN`, 24.8%; with `NCCCCCCSCC(O)CO` (configuration not stated), 6.9%. The same measure, in the same setting: under `O=C([O-])CCCCCS[C@H]1O[C@H](CO)[C@@H](O)[C@H](O)[C@@H]1O.[Na+]` stands 0%; under `CCCCCCCS[C@H]1O[C@H](CO)[C@@H](O)[C@H](O)[C@@H]1O`, 0%.

With `CNCCCCCCS[C@H]1O[C@H](CO)[C@@H](O)[C@H](O)[C@@H]1O`, the Activity was found to be 0%. For the compound `CN(C)CCCCCCS[C@H]1O[C@H](CO)[C@@H](O)[C@H](O)[C@@H]1O`, the Activity was 0%. In the case of `C[N+](C)(C)CCCCCCS[C@H]1O[C@H](CO)[C@@H](O)[C@H](O)[C@@H]1O.[I-]`, the Activity turned out to be 0%. `N[C@@H]1O[C@H](CO)[C@@H](O)[C@H](O)[C@@H]1O`: the Activity was 0%. With `NC[C@H]1O[C@H](CO)[C@@H](O)[C@H](O)[C@@H]1O`, the Activity is reported as 0%. On the same count and under the same terms, under `NCCS[C@H]1O[C@H](CO)[C@@H](O)[C@H](O)[C@@H]1O` stands 0%; under `NCCCCS[C@H]1O[C@H](CO)[C@@H](O)[C@H](O)[C@@H]1O`, 0%. Still for that read-out and setting: with `NCCCCCS[C@H]1O[C@H](CO)[C@@H](O)[C@H](O)[C@@H]1O` the figure was 6.1%.

As to `NCCCCCCCS[C@H]1O[C@H](CO)[C@@H](O)[C@H](O)[C@@H]1O`, the Activity stood at 14.8%. On to `Nc1ccc(CS[C@H]2O[C@H](CO)[C@@H](O)[C@H](O)[C@@H]2O)cc1`, for which the Activity was 0%. Consider `NCc1ccc(CS[C@H]2O[C@H](CO)[C@@H](O)[C@H](O)[C@@H]2O)cc1`, for which the Activity is on record as 9.2%. The same measure, in the same setting: under `NCc1ccccc1O[C@H]1O[C@H](CO)[C@@H](O)[C@H](O)[C@@H]1O` stands 0%. Take `NCc1ccc(O[C@H]2O[C@H](CO)[C@@H](O)[C@H](O)[C@@H]2O)cc1`: the Activity came out at 6.4%. Regarding `NCCCCCCS[C@@H]1O[C@H](CO)[C@@H](O)[C@H](O)[C@@H]1O`, the Activity came out at 80%.

As to `NCCCCCCS[C@@H]1O[C@H](CO)[C@@H](O)[C@H](O)[C@H]1O`, the Activity was determined as 43.8%.

As for `NCCCCCCO[C@@H]1O[C@H](CO)[C@@H](O)[C@H](O)[C@H]1O`, the Activity was determined as 23.3%. For the compound `NCCCCCCO[C@H]1O[C@H](CO)[C@@H](O)[C@H](O)[C@@H]1O`, the Activity is listed as 23.3%.

Consider `NCCCCCC(=O)N[C@@H]1O[C@H](CO)[C@@H](O)[C@H](O)[C@@H]1O`, for which the Activity amounted to 2.6%.

As for `NCCCCCCC(=O)N[C@@H]1O[C@H](CO)[C@@H](O)[C@H](O)[C@@H]1O`, the Activity stood at 20.5%. Still for that read-out and setting: with `NCCCCCCCC(=O)N[C@@H]1O[C@H](CO)[C@@H](O)[C@H](O)[C@@H]1O` the figure was 22.4%; with `NCCCCCCS(=O)(=O)[C@H]1O[C@H](CO)[C@@H](O)[C@H](O)[C@@H]1O`, 33.3%; with `NCCCCCCS[C@H]1O[C@H](CO)[C@H](O)[C@@H](O)[C@@H]1O`, 63.7%. Consider `NCCCCCCS[C@@H]1O[C@H](CO)[C@H](O)[C@@H](O)[C@@H]1O`, for which the Activity is listed as 75.2%. With `NCCCCCCS[C@@H]1O[C@H](CO)[C@H](O)[C@H](O)[C@H]1O`, the Activity was 68.8%. For `NCCCCCCS[C@H]1O[C@H](CO[C@H]2O[C@H](CO)[C@@H](O)[C@H](O)[C@@H]2O)[C@@H](O)[C@H](O)[C@@H]1O`, the Activity is on record as 21.6%.

Turning to `NCCCCCCS[C@H]1O[C@H](CO)[C@@H](O[C@H]2O[C@H](CO)[C@@H](O)[C@H](O)[C@@H]2O)[C@H](O)[C@@H]1O`, the Activity is given as 37.3%. On to `NCCCCCCS[C@H]1O[C@H](CO)[C@@H](O)[C@H](O[C@H]2O[C@H](CO)[C@@H](O)[C@H](O)[C@@H]2O)[C@@H]1O`, for which the Activity is 15.7%. Same read-out and setting: with `NCCCCCCS[C@H]1O[C@H](CO)[C@@H](O)[C@H](O)[C@@H]1O[C@H]1O[C@H](CO)[C@@H](O)[C@H](O)[C@@H]1O` the figure was 21.6%; with `NCCCCCCS[C@@H]1O[C@H](CO)[C@@H](O)[C@H](O)[C@@H]1O[C@H]1O[C@H](CO)[C@@H](O)[C@H](O)[C@@H]1O`, 0%.

With `C[C@H]1O[C@H](SCCCCCCN)[C@@H](O)[C@@H](O)[C@@H]1O`, the Activity is listed as 0%. Still for that read-out and setting: under `COC[C@H]1O[C@H](SCCCCCCN)[C@@H](O)[C@@H](O)[C@@H]1O` stands 37.5%; under `NCCCCCCS[C@H]1O[C@H](CO)[C@@H](OC(N)=O)[C@H](O)[C@@H]1O`, 64.2%. `NCCCCCCS[C@H]1O[C@H](COC(N)=O)[C@@H](O)[C@H](O)[C@@H]1O`: the Activity is 102.9%. As for `CC(=O)N[C@@H]1[C@@H](O)[C@H](O)[C@@H](CO)O[C@H]1SCCCCCCN`, the Activity amounted to 36.3%.
